Laboratory results published in ChEMBL document CHEMBL4811251 (Eur J Med Chem, 2021).

How the values were obtained:
MV4-11 [1] = test: Induction of apoptosis in human MV4-11 cells assessed as late apoptotic cells at 3 uM after 72 hrs by Annexin V FITC/PI staining based flow cytometry analysis (reference value: 3.41%); type: functional
[2] = AUC in BALB/c mouse at 10 mg/kg, po measured upto 24 hrs by LC/MS/MS analysis; type: ADME, organism-based; parameters: route oral, dose 10 mg/kg, time <=24; conditions: in vivo
[3] = Clearance in BALB/c mouse at 2 mg/kg, iv measured upto 24 hrs by LC/MS/MS analysis; type: ADME, organism-based; conditions: in vivo
[4] = AUC in BALB/c mouse at 2 mg/kg, iv measured upto 24 hrs by LC/MS/MS analysis; type: ADME, organism-based; parameters: route intravenous, dose 2 mg/kg, time <=24; conditions: in vivo
[5] = Tmax in BALB/c mouse at 10 mg/kg, po measured upto 24 hrs by LC/MS/MS analysis; type: ADME, organism-based; conditions: in vivo
MV4-11 [6] = test: Induction of cell cylce arrest in human MV4-11 cells assessed as accumulation of cells at G1 phase at 3 uM after 72 hrs by RNase A/propidium iodide staining based flow cytometry (reference value: 64.41%); type: functional
Summary of the method: (§1)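 MV4-11 cells were seeded at 8 × 10⁴, held overnight at 37 °C with 5% CO2, then treated 72 h at 3 or 10 µM against a DMSO diluent control. Pellets were fixed in 70% ethanol on ice for 15 min, then stained 1 h at room temperature with PI, 0.1 mg/mL RNase A and 0.05% Triton X-100. Sub-G1, G1, S and G2/M fractions were read by flow cytometry.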

A2780 = test: Antiproliferative activity against human A2780 cells assessed as growth inhibition incubated for 72 hrs by MTT assay; type: functional
[7] = Volume of distribution at steady state in Sprague-Dawley rat at 5 mg/kg, iv measured upto 24 hrs by LC/MS/MS analysis; type: ADME, organism-based; conditions: in vivo, read-out: Vdss
MV4-11 [8] = test: Induction of cell cylce arrest in human MV4-11 cells assessed as accumulation of cells at G2 phase at 10 uM after 72 hrs by RNase A/propidium iodide staining based flow cytometry (reference value: 12.61%); type: functional; summary of the method: as §1
MV4-11 [9] = test: Induction of cell cylce arrest in human MV4-11 cells assessed as accumulation of cells at G1 phase at 10 uM after 72 hrs by RNase A/propidium iodide staining based flow cytometry (reference value: 64.41%); type: functional; summary of the method: as §1
MV4-11 [10] = test: Induction of cell cylce arrest in human MV4-11 cells assessed as accumulation of cells at G2 phase at 3 uM after 72 hrs by RNase A/propidium iodide staining based flow cytometry (reference value: 12.61%); type: functional; summary of the method: as §1
MV4-11 [11] = test: Induction of apoptosis in human MV4-11 cells assessed as early apoptotic cells at 10 uM after 72 hrs by Annexin V FITC/PI staining based flow cytometry analysis (reference value: 2.73%); type: functional
[12] = target: Glycogen synthase kinase-3 beta (Homo sapiens) (UniProt P49841); test: Inhibition of GSK3beta (unknown origin) assessed as residual activity at 1 uM relative to control
MV4-11 [13] = test: Induction of apoptosis in human MV4-11 cells assessed as early apoptotic cells at 3 uM after 72 hrs by Annexin V FITC/PI staining based flow cytometry analysis (reference value: 2.73%); type: functional
[14] = target: Receptor-type tyrosine-protein kinase FLT3 (Homo sapiens) (UniProt P36888); test: Inhibition of human FLT3 at 1 uM using EAIYAAPFAKKK as substrate incubated for 40 mins in presence of [gamma-33ATP] by scintillation counting based radiometry assay relative to control
[15] = target: T1, Leucine-rich repeat serine/threonine-protein kinase 2 (Homo sapiens, UniProt Q5S007); test: Inhibition of human LRRK2 using RLGRDKYKTLRQIRQ as substrate after 40 mins in presence of [gamma-33ATP] by scintillation counting based radiometry assay
MV4-11 [16] = test: Induction of cell cylce arrest in human MV4-11 cells assessed as accumulation of cells at sub G1 phase at 3 uM after 72 hrs by RNase A/propidium iodide staining based flow cytometry (reference value: 1.58%); type: functional; summary of the method: as §1
MV4-11 [17] = test: Induction of apoptosis in human MV4-11 cells assessed as viable cells at 3 uM after 72 hrs by Annexin V FITC/PI staining based flow cytometry analysis (reference value: 93.63%); type: functional; conditions: read-out: Activity
MV4-11 [18] = test: Induction of apoptosis in human MV4-11 cells assessed as viable cells at 10 uM after 72 hrs by Annexin V FITC/PI staining based flow cytometry analysis (reference value: 93.63%); type: functional; conditions: read-out: Activity
MV4-11 [19] = test: Induction of apoptosis in human MV4-11 cells assessed as late apoptotic cells at 10 uM after 72 hrs by Annexin V FITC/PI staining based flow cytometry analysis (reference value: 3.41%); type: functional
[20] = target: CDK9/cyclin T1 (Homo sapiens) (UniProt O60563+P50750); test: Inhibition of CDK9/Cyclin T1 (unknown origin) assessed as residual activity at 1 uM relative to control; type: protein-complex assay
MV4-11 [21] = test: Induction of cell cylce arrest in human MV4-11 cells assessed as accumulation of cells at S phase at 3 uM after 72 hrs by RNase A/propidium iodide staining based flow cytometry (reference value: 18.81%); type: functional; summary of the method: as §1
[22] = Cmax in Sprague-Dawley rat at 20 mg/kg, po measured upto 24 hrs by LC/MS/MS analysis; type: ADME, organism-based; parameters: route oral, dose 20 mg/kg, time <=24; conditions: in vivo
[23] = target: T1, Leucine-rich repeat serine/threonine-protein kinase 2; test: Inhibition of human LRRK2 at 1 uM using RLGRDKYKTLRQIRQ as substrate after 40 mins in presence of [gamma-33ATP] by scintillation counting based radiometry assay relative to control
MDA-MB-468 = test: Antiproliferative activity against human MDA-MB-468 cells assessed as growth inhibition incubated for 72 hrs by MTT assay; type: functional
[24] = Oral bioavailability in Sprague-Dawley rat at 20 mg/kg measured upto 24 hrs by LC/MS/MS analysis; type: ADME, organism-based; conditions: in vivo
[25] = Cmax in BALB/c mouse at 10 mg/kg, po measured upto 24 hrs by LC/MS/MS analysis; type: ADME, organism-based; parameters: route oral, dose 10 mg/kg, time <=24; conditions: in vivo
[26] = target: T2, Macrophage colony-stimulating factor 1 receptor (Homo sapiens, UniProt P07333); test: Inhibition of human FMS using KKKSPGEYVNIEFG as substrate incubated for 40 mins in presence of [gamma-33ATP] by scintillation counting based radiometry assay
[27] = Tmax in Sprague-Dawley rat at 5 mg/kg, iv measured upto 24 hrs by LC/MS/MS analysis; type: ADME, organism-based; conditions: in vivo
[28] = Half life in Sprague-Dawley rat at 20 mg/kg, po measured upto 24 hrs by LC/MS/MS analysis; type: ADME, organism-based; conditions: in vivo
[29] = target: T2, Macrophage colony-stimulating factor 1 receptor; test: Inhibition of human CSF1R at 1 uM using KKKSPGEYVNIEFG as substrate incubated for 40 mins in presence of [gamma-33ATP] by scintillation counting based radiometry assay relative to control
[30] = AUC in Sprague-Dawley rat at 20 mg/kg, po measured upto 24 hrs by LC/MS/MS analysis; type: ADME, organism-based; parameters: route oral, dose 20 mg/kg, time <=24; conditions: in vivo
MV4-11 [31] = test: Induction of apoptosis in human MV4-11 cells assessed as necrotic cells at 10 uM after 72 hrs by Annexin V FITC/PI staining based flow cytometry analysis (reference value: 0.23%); type: functional

T1 sequence (Q5S007 whole entry): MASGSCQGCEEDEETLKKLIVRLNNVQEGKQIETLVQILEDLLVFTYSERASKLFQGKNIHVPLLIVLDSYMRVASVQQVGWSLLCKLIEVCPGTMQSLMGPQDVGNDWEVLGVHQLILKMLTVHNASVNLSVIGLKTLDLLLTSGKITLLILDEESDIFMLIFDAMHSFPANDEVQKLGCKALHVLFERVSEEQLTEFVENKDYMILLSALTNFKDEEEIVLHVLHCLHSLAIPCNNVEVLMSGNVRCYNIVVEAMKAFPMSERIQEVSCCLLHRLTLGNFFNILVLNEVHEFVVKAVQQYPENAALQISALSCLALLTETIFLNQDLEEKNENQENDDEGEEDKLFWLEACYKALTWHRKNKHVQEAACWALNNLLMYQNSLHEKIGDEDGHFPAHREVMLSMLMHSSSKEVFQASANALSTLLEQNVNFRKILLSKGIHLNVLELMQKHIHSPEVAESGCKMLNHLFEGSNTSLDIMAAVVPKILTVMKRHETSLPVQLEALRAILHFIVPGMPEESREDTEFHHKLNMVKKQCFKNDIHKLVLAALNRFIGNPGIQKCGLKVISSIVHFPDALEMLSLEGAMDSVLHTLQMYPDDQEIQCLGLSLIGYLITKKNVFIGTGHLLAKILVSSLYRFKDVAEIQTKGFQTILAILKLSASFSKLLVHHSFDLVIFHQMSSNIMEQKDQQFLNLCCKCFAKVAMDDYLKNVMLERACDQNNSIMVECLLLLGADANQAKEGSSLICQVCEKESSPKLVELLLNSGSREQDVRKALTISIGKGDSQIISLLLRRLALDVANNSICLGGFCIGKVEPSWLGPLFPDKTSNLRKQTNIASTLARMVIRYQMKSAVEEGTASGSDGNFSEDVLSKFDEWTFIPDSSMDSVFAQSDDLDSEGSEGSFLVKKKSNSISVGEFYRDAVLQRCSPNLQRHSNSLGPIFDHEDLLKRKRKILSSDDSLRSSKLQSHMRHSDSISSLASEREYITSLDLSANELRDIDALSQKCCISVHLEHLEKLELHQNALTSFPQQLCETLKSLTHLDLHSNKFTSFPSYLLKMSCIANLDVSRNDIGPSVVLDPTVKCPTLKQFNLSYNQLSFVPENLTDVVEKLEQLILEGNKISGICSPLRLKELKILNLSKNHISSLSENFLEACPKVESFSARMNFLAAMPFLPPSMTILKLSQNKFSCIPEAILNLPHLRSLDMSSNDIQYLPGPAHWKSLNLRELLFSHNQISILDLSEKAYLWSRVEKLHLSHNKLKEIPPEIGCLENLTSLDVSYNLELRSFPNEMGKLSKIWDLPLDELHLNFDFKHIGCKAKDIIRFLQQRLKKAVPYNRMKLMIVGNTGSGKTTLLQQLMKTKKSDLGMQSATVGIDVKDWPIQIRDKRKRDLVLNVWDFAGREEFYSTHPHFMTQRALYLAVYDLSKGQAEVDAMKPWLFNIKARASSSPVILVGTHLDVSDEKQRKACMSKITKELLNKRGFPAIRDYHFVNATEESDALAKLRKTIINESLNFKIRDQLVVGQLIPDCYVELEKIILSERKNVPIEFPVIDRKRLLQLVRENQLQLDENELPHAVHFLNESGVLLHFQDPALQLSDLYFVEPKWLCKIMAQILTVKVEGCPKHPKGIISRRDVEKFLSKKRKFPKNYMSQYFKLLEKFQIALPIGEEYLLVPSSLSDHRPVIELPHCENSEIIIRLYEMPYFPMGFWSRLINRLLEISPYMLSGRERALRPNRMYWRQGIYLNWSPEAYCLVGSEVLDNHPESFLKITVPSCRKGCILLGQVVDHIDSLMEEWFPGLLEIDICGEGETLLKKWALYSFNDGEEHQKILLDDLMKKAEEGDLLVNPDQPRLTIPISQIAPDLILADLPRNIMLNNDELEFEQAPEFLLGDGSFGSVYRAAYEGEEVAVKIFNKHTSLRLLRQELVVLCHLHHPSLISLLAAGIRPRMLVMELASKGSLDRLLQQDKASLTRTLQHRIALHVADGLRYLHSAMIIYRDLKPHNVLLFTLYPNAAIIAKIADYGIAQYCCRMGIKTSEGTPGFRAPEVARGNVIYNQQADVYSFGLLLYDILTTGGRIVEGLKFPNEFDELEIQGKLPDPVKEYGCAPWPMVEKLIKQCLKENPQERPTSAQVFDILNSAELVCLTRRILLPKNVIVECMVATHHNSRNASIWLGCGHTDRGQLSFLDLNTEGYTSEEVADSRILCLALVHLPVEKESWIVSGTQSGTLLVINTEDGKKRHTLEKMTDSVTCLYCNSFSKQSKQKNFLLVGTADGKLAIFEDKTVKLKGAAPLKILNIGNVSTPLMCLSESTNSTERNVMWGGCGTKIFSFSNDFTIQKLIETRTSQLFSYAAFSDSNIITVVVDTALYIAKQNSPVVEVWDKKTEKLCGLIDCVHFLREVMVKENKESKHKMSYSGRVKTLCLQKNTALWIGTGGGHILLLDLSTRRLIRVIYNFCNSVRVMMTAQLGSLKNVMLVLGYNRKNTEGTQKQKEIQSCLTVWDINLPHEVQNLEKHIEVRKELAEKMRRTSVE
T2 sequence (P07333 whole entry): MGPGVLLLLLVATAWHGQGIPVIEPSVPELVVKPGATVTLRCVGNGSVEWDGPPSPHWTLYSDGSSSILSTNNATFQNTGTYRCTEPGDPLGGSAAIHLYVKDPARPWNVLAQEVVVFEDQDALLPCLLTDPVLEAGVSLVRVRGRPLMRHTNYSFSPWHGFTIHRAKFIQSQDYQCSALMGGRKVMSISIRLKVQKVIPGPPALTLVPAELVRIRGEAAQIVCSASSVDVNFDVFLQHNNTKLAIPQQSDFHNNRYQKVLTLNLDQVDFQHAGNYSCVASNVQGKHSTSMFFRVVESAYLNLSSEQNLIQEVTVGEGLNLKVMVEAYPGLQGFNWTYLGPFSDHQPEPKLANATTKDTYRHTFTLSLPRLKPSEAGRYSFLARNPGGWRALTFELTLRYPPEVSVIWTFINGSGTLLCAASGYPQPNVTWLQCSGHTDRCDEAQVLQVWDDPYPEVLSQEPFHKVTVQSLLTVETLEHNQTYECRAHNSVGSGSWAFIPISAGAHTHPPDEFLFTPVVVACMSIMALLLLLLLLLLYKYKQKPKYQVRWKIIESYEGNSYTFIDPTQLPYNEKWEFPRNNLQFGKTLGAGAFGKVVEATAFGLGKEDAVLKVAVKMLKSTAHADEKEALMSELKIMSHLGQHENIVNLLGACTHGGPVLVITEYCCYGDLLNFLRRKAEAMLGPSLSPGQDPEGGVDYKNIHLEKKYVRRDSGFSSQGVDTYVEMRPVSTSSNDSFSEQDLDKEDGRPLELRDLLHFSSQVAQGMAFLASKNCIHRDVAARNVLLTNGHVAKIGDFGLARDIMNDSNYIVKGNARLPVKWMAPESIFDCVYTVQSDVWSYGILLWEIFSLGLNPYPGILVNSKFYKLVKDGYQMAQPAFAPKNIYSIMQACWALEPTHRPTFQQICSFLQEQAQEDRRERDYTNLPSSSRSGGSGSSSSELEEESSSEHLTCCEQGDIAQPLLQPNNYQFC
Chain of Glycogen synthase kinase-3 beta (Homo sapiens) (P49841 whole entry, looked up): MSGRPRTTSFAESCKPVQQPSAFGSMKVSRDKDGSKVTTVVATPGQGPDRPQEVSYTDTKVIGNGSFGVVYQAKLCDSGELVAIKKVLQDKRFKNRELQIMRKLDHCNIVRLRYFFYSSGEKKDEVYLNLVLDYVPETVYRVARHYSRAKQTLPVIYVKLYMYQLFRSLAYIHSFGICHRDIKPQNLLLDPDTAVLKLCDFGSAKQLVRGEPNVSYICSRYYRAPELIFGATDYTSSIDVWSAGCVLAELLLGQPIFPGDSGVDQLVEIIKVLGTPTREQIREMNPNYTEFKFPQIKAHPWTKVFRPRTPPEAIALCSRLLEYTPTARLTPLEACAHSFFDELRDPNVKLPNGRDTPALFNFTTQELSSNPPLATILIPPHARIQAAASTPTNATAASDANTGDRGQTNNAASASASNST
Chain of Receptor-type tyrosine-protein kinase FLT3 (Homo sapiens) (P36888 whole entry): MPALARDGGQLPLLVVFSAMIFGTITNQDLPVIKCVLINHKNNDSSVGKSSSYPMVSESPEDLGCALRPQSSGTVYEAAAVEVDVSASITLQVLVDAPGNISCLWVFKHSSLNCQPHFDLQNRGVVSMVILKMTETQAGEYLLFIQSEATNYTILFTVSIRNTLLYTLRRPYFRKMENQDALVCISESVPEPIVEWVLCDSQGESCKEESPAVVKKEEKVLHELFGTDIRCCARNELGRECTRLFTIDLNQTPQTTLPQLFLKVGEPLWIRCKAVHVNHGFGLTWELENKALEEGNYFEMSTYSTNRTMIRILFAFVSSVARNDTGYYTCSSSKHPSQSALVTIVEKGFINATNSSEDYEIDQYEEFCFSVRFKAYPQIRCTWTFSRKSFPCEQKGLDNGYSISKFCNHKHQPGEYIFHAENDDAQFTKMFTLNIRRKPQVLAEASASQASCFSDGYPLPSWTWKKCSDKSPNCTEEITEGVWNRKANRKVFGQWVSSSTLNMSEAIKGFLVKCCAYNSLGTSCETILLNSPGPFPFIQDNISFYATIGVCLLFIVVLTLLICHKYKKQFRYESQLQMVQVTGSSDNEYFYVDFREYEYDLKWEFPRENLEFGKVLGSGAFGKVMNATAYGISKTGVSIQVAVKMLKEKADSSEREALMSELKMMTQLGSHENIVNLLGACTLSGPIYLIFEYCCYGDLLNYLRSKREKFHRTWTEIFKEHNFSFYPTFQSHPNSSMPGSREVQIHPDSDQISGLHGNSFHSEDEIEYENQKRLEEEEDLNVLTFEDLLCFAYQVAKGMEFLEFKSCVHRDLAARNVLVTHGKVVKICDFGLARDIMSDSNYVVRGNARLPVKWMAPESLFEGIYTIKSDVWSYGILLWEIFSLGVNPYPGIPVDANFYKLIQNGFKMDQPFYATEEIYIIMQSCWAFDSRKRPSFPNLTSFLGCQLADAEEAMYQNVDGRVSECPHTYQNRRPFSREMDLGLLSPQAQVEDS

AUC at 24 h [2]: 2.56 µM·h | clearance [3]: 54.2 mL/min/kg | AUC at 24 h [4]: 1.55 µM·h | Tmax [5]: 20.4 min | GI50 (A2780): 5310 nM | Vd [7]: 1.57 L/kg | Activity [12]: 61% | inhibition [14]: > 50% | Ki [15]: 51 nM | Activity [20]: 61% | Cmax [22]: 3200 nM | inhibition [23]: > 50% | GI50 (MDA-MB-468): 650 nM | bioavailability [24]: 70% | Cmax [25]: 2230 nM | Ki [26]: 166 nM | Tmax [27]: 1.8 min | half-life [28]: 419 min | inhibition [29]: > 50% | AUC at 24 h [30]: 25.1 µM·h
Compound: Nc1ncc(-c2cc3ccccc3o2)c(N2CCC3(CCNC3=O)CC2)c1Cl
Activity (MV4-11 [1]): 8.24% | Activity (MV4-11 [6]): 75.73% | Activity (MV4-11 [8]): 1.83% | Activity (MV4-11 [9]): 90.92% | Activity (MV4-11 [10]): 8.11% | Activity (MV4-11 [11]): 1.96% | Activity (MV4-11 [13]): 1.81% | Activity (MV4-11 [16]): 1.73% | viability at 3 µM (MV4-11 [17]): 89.5% | viability at 10 µM (MV4-11 [18]): 83.4% | Activity (MV4-11 [19]): 14.01% | Activity (MV4-11 [21]): 10.03% | Activity (MV4-11 [31]): 0.59%
